Data published in PMC4909612 (EBioMedicine, 2016).
Values joined by “and” are separate entries in the source; they are usually repeats but may differ in a detail not shown here. Equal entries are not always repeated.

How the values were obtained:
[1] = test system: intracellular tyrosine kinase domain of human PDGFR-β; test: PDGFR-β activity assay kit; type: biochemical; conditions: n = 6 each group
In short: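 Human PDGFR-β kinase activity was measured with a commercial PDGFR-β activity assay kit, n = 6 per group. Values are means ± SEM from three independent experiments, compared with the control group.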

[2] = target: human PDGFR-β (Met 1-Lys 531) protein (human) (UniProt P09619); test: MST
[3] = target: human PDGFR-β (Met 1-Lys 531) protein with the Phe136/Ala136 and Phe138/Ala138 mutations (human) (UniProt P09619); test: SPR
[4] = target: human PDGFR-β (Met 1-Lys 531) protein (human) (UniProt P09619); test: SPR

Row | effect on the activated intracellular tyrosine kinase domain / kinase activity of human PDGFR-β [1] | Kd [2] [µM] | Kd [3] [µM] | Kd [4] | dH [4] | Molecule
1 | very obvious inhibitory effect |  |  |  |  | CCN(CC)CCNC(=O)c1c(C)[nH]c(/C=C2\C(=O)Nc3ccc(F)cc32)c1C [sunitinib]
2 |  | 5.43 | 99.5 | 4.92 µM and 8.02 µM | -2.28 kcal·M^(− 1) | destruxin A5 (peptide)
